Active and inactive are the calls of the source. The rule behind the calls is not given here.
Legend:
[1] = Selectivity index, ratio of IC50 for human LO2 cells to IC50 for human Bel7402 cells; format: toxicity; settings: LO2 cells versus Bel7402 cells, read-out: Ratio IC50
How it was run: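 SI was calculated as IC50 in L-02 normal liver cells divided by IC50 in Bel-7402 cells, both from the 72 h MTT assay.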

Bel-7402 [2] = test: Antiproliferative activity against human Bel7402 cells after 72 hrs by MTT assay; format: functional, cell-based; settings: Bel-7402, 72 h
How it was run: (§1)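 MTT assay with 72 h exposure to graded concentrations in triplicate. MTT solution then DMSO were added, followed by 10 min at room temperature, with absorbance read at 490 nm. IC50 is reported as the mean of three independent experiments. 5-FU served as positive control.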

PC-3 = test: Antiproliferative activity against human PC3 cells after 72 hrs by MTT assay; format: functional, cell-based; settings: PC-3, 72 h; how it was run: as §1
HL-60 = test: Antiproliferative activity against human HL60 cells after 72 hrs by MTT assay; format: functional, cell-based; settings: HL-60, 72 h; how it was run: as §1
L02 = test: Antiproliferative activity against human LO2 cells after 72 hrs by MTT assay; format: cell-based; settings: L02, 72 h; how it was run: as §1
Bel7402/5-FU = test: Antiproliferative activity against human Bel7402/5-FU cells after 72 hrs by MTT assay; format: functional, cell-based; how it was run: as §1
Bel-7402 [3] = test: Cell cycle arrest in human Bel7402 cells assessed as accumulation of cells at G2 phase at 0.4 uM after 48 hrs by propidium iodide staining-based flow cytometric analysis (reference value: 23.53%); format: functional
How it was run: (§2)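 Bel-7402 cells were seeded in 6-well plates and grown 24 h at 37 °C. Compound in DMSO was added in triplicate, with DMSO-only controls, for 48 h. Cells were then centrifuged, fixed in 70% ethanol at 4 °C and stained with propidium iodide. DNA content was measured by flow cytometry to give cell-cycle phase distribution.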

Bel-7402 [4] = test: Cell cycle arrest in human Bel7402 cells assessed as accumulation of cells at G1 phase at 0.8 uM after 48 hrs by propidium iodide staining-based flow cytometric analysis (reference value: 63.55%); format: functional; how it was run: as §2
Bel-7402 [5] = test: Cell cycle arrest in human Bel7402 cells assessed as accumulation of cells at G2 phase at 1.2 uM after 48 hrs by propidium iodide staining-based flow cytometric analysis (reference value: 23.53%); format: functional; how it was run: as §2
Bel-7402 [6] = test: Cell cycle arrest in human Bel7402 cells assessed as accumulation of cells at S phase at 1.2 uM after 48 hrs by propidium iodide staining-based flow cytometric analysis (reference value: 12.92%); format: functional; how it was run: as §2
Bel-7402 [7] = test: Induction of apoptosis in human Bel7402 cells assessed as upregulation of caspase9 expression after 48 hrs by Western blot analysis; format: functional, cell-based
How it was run: (§3)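 Bel-7402 cells were treated in triplicate for 48 h at 0, 0.4, 0.8 and 1.2 µM. Protein content of lysates was determined, then lysates were run on 10% SDS-PAGE and transferred to nitrocellulose. Membranes were blocked with 5% fat-free milk, probed with monoclonal antibodies and detected by ECL chemiluminescence.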

Bel-7402 [8] = test: Induction of apoptosis in human Bel7402 cells assessed as late apoptotic cells at 0.8 uM after 24 hrs by Annexin V-FITC/propidium iodide staining-based flow cytometric analysis (reference value: 0.96%); format: functional
Bel-7402 [9] = test: Cell cycle arrest in human Bel7402 cells assessed as accumulation of cells at G1 phase at 0.4 uM after 48 hrs by propidium iodide staining-based flow cytometric analysis (reference value: 63.55%); format: functional; how it was run: as §2
Bel-7402 [10] = test: Cell cycle arrest in human Bel7402 cells assessed as G2/G1 phase ratio level at 0.8 uM after 48 hrs by propidium iodide staining-based flow cytometric analysis (reference value: 1.82%); format: functional; how it was run: as §2
Bel-7402 [11] = test: Cell cycle arrest in human Bel7402 cells assessed as accumulation of cells at S phase at 0.4 uM after 48 hrs by propidium iodide staining-based flow cytometric analysis (reference value: 12.92%); format: functional; how it was run: as §2
Bel-7402 [12] = test: Cell cycle arrest in human Bel7402 cells assessed as G2/G1 phase ratio level at 0.4 uM after 48 hrs by propidium iodide staining-based flow cytometric analysis (reference value: 1.82%); format: functional; how it was run: as §2
Bel-7402 [13] = test: Induction of apoptosis in human Bel7402 cells assessed as upregulation of Bax expression after 48 hrs by Western blot analysis; format: functional, cell-based; how it was run: as §3
Bel-7402 [14] = test: Induction of apoptosis in human Bel7402 cells assessed as early apoptotic cells at 0.8 uM after 24 hrs by Annexin V-FITC/propidium iodide staining-based flow cytometric analysis (reference value: 1.07%); format: functional
Bel-7402 [15] = test: Cell cycle arrest in human Bel7402 cells assessed as accumulation of cells at G2 phase at 0.8 uM after 48 hrs by propidium iodide staining-based flow cytometric analysis (reference value: 23.53%); format: functional; how it was run: as §2
Bel-7402 [16] = test: Cell cycle arrest in human Bel7402 cells assessed as accumulation of cells at S phase at 0.8 uM after 48 hrs by propidium iodide staining-based flow cytometric analysis (reference value: 12.92%); format: functional; how it was run: as §2
Bel-7402 [17] = test: Induction of mitochondrial membrane potential in human Bel7402 cells after 48 hrs by JC-1 dye-based flow cytometric analysis; format: functional, cell-based
How it was run: (§4)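 Bel-7402 cells were exposed in triplicate for 48 h to compound or vehicle. Cells were washed with PBS and stained with JC-1 in the dark. The fraction of cells with collapsed versus intact mitochondrial membrane potential was counted by flow cytometry.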

Bel-7402 [18] = test: Induction of apoptosis in human Bel7402 cells assessed as late apoptotic cells at 1.2 uM after 24 hrs by Annexin V-FITC/propidium iodide staining-based flow cytometric analysis (reference value: 0.96%); format: functional
Bel-7402 [19] = test: Induction of apoptosis in human Bel7402 cells assessed as early apoptotic cells at 1.2 uM after 24 hrs by Annexin V-FITC/propidium iodide staining-based flow cytometric analysis (reference value: 1.07%); format: functional
Bel-7402 [20] = test: Induction of apoptosis in human Bel7402 cells assessed as early apoptotic cells at 0.4 uM after 24 hrs by Annexin V-FITC/propidium iodide staining-based flow cytometric analysis (reference value: 1.07%); format: functional
Bel-7402 [21] = test: Induction of apoptosis in human Bel7402 cells assessed as late apoptotic cells at 0.4 uM after 24 hrs by Annexin V-FITC/propidium iodide staining-based flow cytometric analysis (reference value: 0.96%); format: functional
Bel-7402 [22] = test: Induction of apoptosis in human Bel7402 cells assessed as upregulation of p53 expression after 48 hrs by Western blot analysis; format: functional, cell-based; how it was run: as §3
Bel-7402 [23] = test: Induction of apoptosis in human Bel7402 cells assessed as necrotic cells at 0.4 uM after 24 hrs by Annexin V-FITC/propidium iodide staining-based flow cytometric analysis (reference value: 11.96%); format: functional
Bel-7402 [24] = test: Induction of apoptosis in human Bel7402 cells assessed as nuclear disintegration at 0.4 to 1.2 uM after 48 hrs by Hoechst […] staining-based fluorescent microscopic analysis; format: functional, cell-based
How it was run: (§5)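 Bel-7402 cells were seeded in 6-well plates in 2 mL medium and grown 24 h. Compound was then added for 48 h, with a vehicle control. Nuclei were stained with Hoechst 33258 and examined by fluorescence microscopy for chromatin condensation and nuclear disintegration.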

Bel-7402 [25] = test: Induction of mitochondrial membrane potential loss in human Bel7402 cells at 1.2 uM after 48 hrs by JC-1 dye-based flow cytometric analysis (reference value: 7.20%); format: functional; how it was run: as §4
Bel-7402 [26] = test: Induction of apoptosis in human Bel7402 cells assessed as downregulation of Bcl2 expression after 48 hrs by Western blot analysis; format: functional, cell-based; how it was run: as §3
Bel-7402 [27] = test: Induction of apoptosis in human Bel7402 cells assessed as upregulation of cytochrome C expression after 48 hrs by Western blot analysis; format: functional, cell-based; how it was run: as §3
Bel-7402 [28] = test: Cell cycle arrest in human Bel7402 cells assessed as G2/G1 phase ratio level at 1.2 uM after 48 hrs by propidium iodide staining-based flow cytometric analysis (reference value: 1.82%); format: functional; how it was run: as §2
Bel-7402 [29] = test: Induction of apoptosis in human Bel7402 cells after 24 hrs by Annexin V-FITC/propidium iodide staining-based flow cytometric analysis; format: functional, cell-based
Bel-7402 [30] = test: Induction of apoptosis in human Bel7402 cells assessed as chromatin condensation at 0.4 to 1.2 uM after 48 hrs by Hoechst […] staining-based fluorescent microscopic analysis; format: functional, cell-based; how it was run: as §5
Bel-7402 [31] = test: Induction of mitochondrial membrane potential loss in human Bel7402 cells at 0.4 uM after 48 hrs by JC-1 dye-based flow cytometric analysis (reference value: 7.20%); format: functional; how it was run: as §4
Bel-7402 [32] = test: Cell cycle arrest in human Bel7402 cells assessed as accumulation of cells at G1 phase at 1.2 uM after 48 hrs by propidium iodide staining-based flow cytometric analysis (reference value: 63.55%); format: functional; how it was run: as §2
Bel-7402 [33] = test: Induction of apoptosis in human Bel7402 cells assessed as necrotic cells at 0.8 uM after 24 hrs by Annexin V-FITC/propidium iodide staining-based flow cytometric analysis (reference value: 11.96%); format: functional
Bel-7402 [34] = test: Induction of apoptosis in human Bel7402 cells assessed as upregulation of caspase3 expression after 48 hrs by Western blot analysis; format: functional, cell-based; how it was run: as §3
Bel-7402 [35] = test: Induction of apoptosis in human Bel7402 cells assessed as necrotic cells at 1.2 uM after 24 hrs by Annexin V-FITC/propidium iodide staining-based flow cytometric analysis (reference value: 11.96%); format: functional
Bel-7402 [36] = test: Induction of mitochondrial membrane potential loss in human Bel7402 cells at 0.8 uM after 48 hrs by JC-1 dye-based flow cytometric analysis (reference value: 7.20%); format: functional; how it was run: as §4

C=C1C(=O)[C@@]23C(=O)O[C@H]4CCC(C)(C)[C@H]5[C@H](O)OC[C@@]45[C@@H]2CC[C@@H]1[C@H]3OC(=O)CCCc1ccc(N(CCCl)CCCl)cc1
selectivity ratio [1]: 33.6 | IC50 (Bel-7402 [2]): 2.08 µM | IC50 (PC-3): 7.32 µM | IC50 (HL-60): 6.35 µM | IC50 (L02): 69.9 µM | IC50 (Bel7402/5-FU): 8.49 µM

C=C1C(=O)[C@@]23C(=O)O[C@H]4CCC(C)(C)[C@H]5[C@H](O)OC[C@@]45[C@@H]2CC[C@@H]1[C@H]3OC(=O)c1ccc(N(CCCl)CCCl)cc1
Activity (Bel-7402 [3]): 18.15% | Activity (Bel-7402 [4]): 69.71% | Activity (Bel-7402 [5]): 13.33% | selectivity ratio [1]: > 130 | Activity (Bel-7402 [6]): 14.59% | Activity (Bel-7402 [7]): Dose-dependent effect | Activity (Bel-7402 [8]): 11.31% | Activity (Bel-7402 [9]): 66.71% | Ratio (Bel-7402 [10]): 1.85 | Activity (Bel-7402 [11]): 15.15% | Ratio (Bel-7402 [12]): 1.84 | Activity (Bel-7402 [13]): Dose-dependent effect | Activity (Bel-7402 [14]): 24.22% | Activity (Bel-7402 [15]): 15.87% | Activity (Bel-7402 [16]): 14.42% | Activity (Bel-7402 [17]): Dose-dependent effect | Activity (Bel-7402 [18]): 19.39% | Activity (Bel-7402 [19]): 41.53% | Activity (Bel-7402 [20]): 11.8% | Activity (Bel-7402 [21]): 7.07% | IC50 (Bel-7402 [2]): 0.77 µM | Activity (Bel-7402 [22]): Dose-dependent effect | Activity (Bel-7402 [23]): 8.38% | IC50 (PC-3): 3.97 µM | Activity (Bel-7402 [24]): Active | IC50 (HL-60): 7.83 µM | IC50 (L02): > 100 µM | Activity (Bel-7402 [25]): 40% | Activity (Bel-7402 [26]): Dose-dependent effect | Activity (Bel-7402 [27]): Dose-dependent effect | Ratio (Bel-7402 [28]): 1.84 | Activity (Bel-7402 [29]): Dose-dependent effect | Activity (Bel-7402 [30]): Active | Activity (Bel-7402 [31]): 14.38% | Activity (Bel-7402 [32]): 72.09% | Activity (Bel-7402 [33]): 4.23% | Activity (Bel-7402 [34]): Dose-dependent effect | IC50 (Bel7402/5-FU): 2.07 µM | Activity (Bel-7402 [35]): 4.33% | Activity (Bel-7402 [36]): 20.93%

C=C1C(=O)[C@@]23C(=O)O[C@H]4CCC(C)(C)[C@H]5[C@H](OC(=O)CCC(=O)N[C@@H](Cc6ccc(N(CCCl)CCCl)cc6)C(=O)OC)OC[C@@]45[C@@H]2CC[C@@H]1[C@H]3OC(=O)CCC(=O)N[C@@H](Cc1ccc(N(CCCl)CCCl)cc1)C(=O)OC
IC50 (Bel-7402 [2]): 5.73 µM | IC50 (PC-3): > 100 µM | IC50 (HL-60): 17.6 µM | IC50 (L02): > 100 µM | IC50 (Bel7402/5-FU): 7.93 µM
